Experimental data published in ChEMBL document CHEMBL4373675, “Derivatisation of parthenolide to address chemoresistant chronic lymphocytic leukaemia” (Medchemcomm, 2019).
Active and inactive are the calls of the source. The calls are words filed in the database; no cut-off is given here.

Legend:
[1] = AUC in mouse at 10 mg/kg, po; type: ADME, organism-based; conditions: in vivo
[2] = Half life in aqueous solution at pH 7.4; type: physicochemical
[3] = Volume of distribution at steady state in mouse at 1 mg/kg, iv; type: ADME, organism-based; conditions: in vivo, read-out: Vdss
[4] = Permeability across basolateral to apical side in human Caco2 cells; type: ADME, cell-based; conditions: Caco-2
Procedure, shortened: (§1)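 Permeability was measured in a Caco-2 monolayer at pH 7.4 in both the apical-to-basolateral and basolateral-to-apical directions. Results are given as mean apparent permeability (Papp, 10⁻⁶ cm s⁻¹), and efflux ratio was derived from the two directions.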

[5] = Permeability across apical to basolateral side in human Caco2 cells; type: ADME, cell-based; conditions: Caco-2; procedure, shortened: as §1
[6] = Intrinsic clearance in mouse hepatocytes assessed as per million cells; type: ADME, cell-based, Hepatocyte; conditions: read-out: CLH
Procedure, shortened: (§2)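 Metabolic stability was measured in mouse hepatocytes. Intrinsic clearance is given in µL min⁻¹ per million cells, alongside half-life in min.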

[7] = Half life in mouse hepatocytes; type: ADME, cell-based, Hepatocyte; procedure, shortened: as §2
[8] = Oral bioavailability in mouse at 10 mg/kg; type: ADME, organism-based; conditions: in vivo
[9] = Tmax in mouse at 10 mg/kg, po; type: ADME, organism-based; conditions: in vivo
[10] = AUC (0 to infinity) in mouse at 1 mg/kg, iv; type: ADME, organism-based; design: dose 1 mg/kg, route intravenous, time infinity; conditions: in vivo
MEC1 = experiment: Antiproliferative activity against human MEC1 cells assessed as cell death in presence of ROS scavenger N-acetyl-L-cysteine by alamar blue assay; type: functional, cell-based
Procedure, shortened: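 MEC1 CLL cells (ATCC; carry mutated p53) were pretreated with N-acetylcysteine and then exposed to compound across a concentration series. Viability was read by alamarBlue, and EC50 was taken from concentration-activity plots.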

AUC(0-inf) [1] [ng·h/mL]	half-life [2] [h]	Vd [3] [L/kg]	Papp B→A [4] [×10⁻⁶ cm/s]	Papp A→B [5] [×10⁻⁶ cm/s]	hepatocyte CLint [6] [µL/min/1e6 cells]	half-life [7] [h]	bioavailability [8] [%]	Tmax [9] [h]	AUC(0-inf) [10] [ng·h/mL]	SMILES	Activity (MEC1)
711	> 2	11.6	16.2	15.9	22	1.08	95.8	0.5	80.5	C/C1=C/CC[C@@]2(C)O[C@@H]2[C@H]2OC(=O)[C@@H](CN3CCCC3)[C@@H]2CC1	–
–	–	–	–	–	16	–	–	–	–	C/C1=C\CC[C@@]2(C)O[C@@H]2[C@H]2OC(=O)[C@@H](CN[C@@H](Cc3ccccc3)C(=O)O)[C@@H]2CC1	–
1700	–	–	–	–	22	–	–	–	289	C/C1=C\CC[C@@]2(C)O[C@@H]2[C@H]2OC(=O)[C@@H](CN3CCC(c4cc(O)nc(C)n4)CC3)[C@@H]2CC1	inactive
